# Results as given in ChEMBL document CHEMBL4043132, “3-O-Substituted-3',4',5'-trimethoxyflavonols: Synthesis and cell-based evaluation as anti-prostate cancer agents” (Bioorg Med Chem, 2017).
# Legend:
# PC-3 [1] = test: Cell cycle arrest in human PC3 cells assessed as accumulation at S phase at 20 uM after 24 hrs by propidium iodide staining-based flow cytometry (reference value: 8.0%); assay type: functional
# PWR-1E = test: Antiproliferative activity against human PWR-1E cells after 3 days by WST-1 assay; assay type: cell-based; conditions: 72 h
# How it was run: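 PWR-1E benign prostate epithelial cells grown in keratinocyte serum-free medium with bovine pituitary extract and recombinant human EGF. Seeded 3,200 cells/well and treated for 3 days at 37 °C, with DMSO as vehicle control. WST-1 reagent added for 3 h, absorbance read at 430 nm. IC50 from a linear inhibition plot over at least five doses; mean ± SD, n = 3.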
# PC-3 [2] = test: Induction of apoptosis in human PC3 cells assessed as necrotic cells at 1 uM after 16 hrs by F2N12S and CYTOX AADvanced double staining-based flow cytometric analysis (reference value: 2 to 3%); assay type: functional
# PC-3 [3] = test: Induction of apoptosis in human PC3 cells assessed as apoptotic cells after 16 hrs by F2N12S and CYTOX AADvanced double staining-based flow cytometric analysis; assay type: functional, cell-based
# PC-3 [4] = test: Induction of apoptosis in human PC3 cells assessed as viable cells at 5 uM after 16 hrs by F2N12S and CYTOX AADvanced double staining-based flow cytometric analysis (reference value: 95%); assay type: functional; conditions: PC-3, 16 h, read-out: Activity
# PC-3 [5] = test: Antiproliferative activity against human PC3 cells after 3 days by WST-1 assay; assay type: functional, cell-based; conditions: PC-3, 72 h
# How it was run: (§1)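 Cells from ATCC; PC-3 and LNCaP grown in RPMI-1640 and DU145 in EMEM, each with 10% FBS and 1% penicillin/streptomycin, 37 °C, 5% CO2. Seeded 3,200 cells/well and exposed for 3 days to at least five doses, with DMSO as vehicle control. WST-1 reagent added for 3 h at 37 °C, absorbance read at 430 nm. IC50 taken from a linear inhibition plot; mean ± SD of three independent experiments.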
# PC-3 [6] = test: Induction of apoptosis in human PC3 cells assessed as viable cells at 30 uM after 16 hrs by F2N12S and CYTOX AADvanced double staining-based flow cytometric analysis (reference value: 95%); assay type: functional; conditions: PC-3, 16 h, read-out: Activity
# PC-3 [7] = test: Cell cycle arrest in human PC3 cells assessed as accumulation at G0/G1 phase at 10 uM after 24 hrs by propidium iodide staining-based flow cytometry (reference value: 37.5%); assay type: functional
# PC-3 [8] = test: Cell cycle arrest in human PC3 cells assessed as accumulation at G2/M phase at 20 uM after 24 hrs by propidium iodide staining-based flow cytometry (reference value: 27.8%); assay type: functional
# PC-3 [9] = test: Cell cycle arrest in human PC3 cells assessed as accumulation at G2/M phase at 20 uM after 16 hrs by propidium iodide staining-based flow cytometry (reference value: 32.3%); assay type: functional
# PC-3 [10] = test: Induction of apoptosis in human PC3 cells assessed as necrotic cells at 5 uM after 16 hrs by F2N12S and CYTOX AADvanced double staining-based flow cytometric analysis (reference value: 2 to 3%); assay type: functional
# PC-3 [11] = test: Induction of apoptosis in human PC3 cells assessed as apoptotic cells at 100 uM after 16 hrs by F2N12S and CYTOX AADvanced double staining-based flow cytometric analysis (reference value: 2 to 3%); assay type: functional
# PC-3 [12] = test: Induction of apoptosis in human PC3 cells assessed as necrotic cells at 10 uM after 16 hrs by F2N12S and CYTOX AADvanced double staining-based flow cytometric analysis (reference value: 2 to 3%); assay type: functional
# PC-3 [13] = test: Induction of apoptosis in human PC3 cells assessed as apoptotic cells at 30 uM after 16 hrs by F2N12S and CYTOX AADvanced double staining-based flow cytometric analysis (reference value: 2 to 3%); assay type: functional
# PC-3 [14] = test: Cell cycle arrest in human PC3 cells assessed as accumulation at S phase at 10 uM after 16 hrs by propidium iodide staining-based flow cytometry (reference value: 9.9%); assay type: functional
# PC-3 [15] = test: Induction of apoptosis in human PC3 cells assessed as viable cells at 10 uM after 16 hrs by F2N12S and CYTOX AADvanced double staining-based flow cytometric analysis (reference value: 95%); assay type: functional; conditions: PC-3, 16 h, read-out: Activity
# PC-3 [16] = test: Induction of apoptosis in human PC3 cells assessed as apoptotic cells at 10 uM after 16 hrs by F2N12S and CYTOX AADvanced double staining-based flow cytometric analysis (reference value: 2 to 3%); assay type: functional
# LNCaP = test: Antiproliferative activity against human LNCAP cells after 3 days by WST-1 assay; assay type: functional, cell-based; conditions: 72 h; how it was run: as §1
# PC-3 [17] = test: Cell cycle arrest in human PC3 cells assessed as accumulation at G2/M phase at 10 uM after 16 hrs by propidium iodide staining-based flow cytometry (reference value: 32.3%); assay type: functional
# PC-3 [18] = test: Cell cycle arrest in human PC3 cells assessed as accumulation at G0/G1 phase at 10 uM after 16 hrs by propidium iodide staining-based flow cytometry (reference value: 34.1%); assay type: functional
# PC-3 [19] = test: Induction of apoptosis in human PC3 cells assessed as necrotic cells at 50 uM after 16 hrs by F2N12S and CYTOX AADvanced double staining-based flow cytometric analysis (reference value: 2 to 3%); assay type: functional
# PC-3 [20] = test: Induction of apoptosis in human PC3 cells assessed as viable cells at 20 uM after 16 hrs by F2N12S and CYTOX AADvanced double staining-based flow cytometric analysis (reference value: 95%); assay type: functional; conditions: PC-3, 16 h, read-out: Activity
# PC-3 [21] = test: Cell cycle arrest in human PC3 cells assessed as accumulation at S phase at 20 uM after 16 hrs by propidium iodide staining-based flow cytometry (reference value: 9.9%); assay type: functional
# PC-3 [22] = test: Cell cycle arrest in human PC3 cells assessed as accumulation at G2/M phase at 10 uM after 24 hrs by propidium iodide staining-based flow cytometry (reference value: 27.8%); assay type: functional
# PC-3 [23] = test: Induction of apoptosis in human PC3 cells assessed as apoptotic cells at 5 uM after 16 hrs by F2N12S and CYTOX AADvanced double staining-based flow cytometric analysis (reference value: 2 to 3%); assay type: functional
# DU-145 = test: Antiproliferative activity against human DU145 cells after 3 days by WST-1 assay; assay type: functional, cell-based; conditions: DU-145, 72 h; how it was run: as §1
# PC-3 [24] = test: Induction of apoptosis in human PC3 cells assessed as viable cells at 50 uM after 16 hrs by F2N12S and CYTOX AADvanced double staining-based flow cytometric analysis (reference value: 95%); assay type: functional; conditions: PC-3, 16 h, read-out: Activity
# PC-3 [25] = test: Induction of apoptosis in human PC3 cells assessed as necrotic cells at 30 uM after 16 hrs by F2N12S and CYTOX AADvanced double staining-based flow cytometric analysis (reference value: 2 to 3%); assay type: functional
# PC-3 [26] = test: Cell cycle arrest in human PC3 cells assessed as accumulation at S phase at 10 uM after 24 hrs by propidium iodide staining-based flow cytometry (reference value: 8.0%); assay type: functional
# PC-3 [27] = test: Cell cycle arrest in human PC3 cells assessed as accumulation at G0/G1 phase at 20 uM after 16 hrs by propidium iodide staining-based flow cytometry (reference value: 34.1%); assay type: functional
# PC-3 [28] = test: Induction of apoptosis in human PC3 cells assessed as apoptotic cells at 20 uM after 16 hrs by F2N12S and CYTOX AADvanced double staining-based flow cytometric analysis (reference value: 2 to 3%); assay type: functional
# PC-3 [29] = test: Induction of apoptosis in human PC3 cells assessed as apoptotic cells at 1 uM after 16 hrs by F2N12S and CYTOX AADvanced double staining-based flow cytometric analysis (reference value: 2 to 3%); assay type: functional
# PC-3 [30] = test: Induction of apoptosis in human PC3 cells assessed as necrotic cells at 100 uM after 16 hrs by F2N12S and CYTOX AADvanced double staining-based flow cytometric analysis (reference value: 2 to 3%); assay type: functional
# PC-3 [31] = test: Cell cycle arrest in human PC3 cells assessed as accumulation at G0/G1 phase at 20 uM after 24 hrs by propidium iodide staining-based flow cytometry (reference value: 37.5%); assay type: functional
# PC-3 [32] = test: Induction of apoptosis in human PC3 cells assessed as apoptotic cells at 50 uM after 16 hrs by F2N12S and CYTOX AADvanced double staining-based flow cytometric analysis (reference value: 2 to 3%); assay type: functional
# PC-3 [33] = test: Induction of apoptosis in human PC3 cells assessed as viable cells at 1 uM after 16 hrs by F2N12S and CYTOX AADvanced double staining-based flow cytometric analysis (reference value: 95%); assay type: functional; conditions: PC-3, 16 h, read-out: Activity
# PC-3 [34] = test: Induction of apoptosis in human PC3 cells assessed as viable cells at 100 uM after 16 hrs by F2N12S and CYTOX AADvanced double staining-based flow cytometric analysis (reference value: 95%); assay type: functional; conditions: PC-3, 16 h, read-out: Activity
# PC-3 [35] = test: Induction of apoptosis in human PC3 cells assessed as necrotic cells at 20 uM after 16 hrs by F2N12S and CYTOX AADvanced double staining-based flow cytometric analysis (reference value: 2 to 3%); assay type: functional
# [36] = Cmax in C57BL/6J mouse prostate at 240 mg/kg, po administered as single dose measured after 6 hrs post administration; assay type: ADME, organism-based, Prostate gland; set-up: dose 240 mg/kg, route oral
IC50 (PC-3 [5]),IC50 (LNCaP),Structure (SMILES),Activity (PC-3 [1]),IC50 (PWR-1E),Activity (PC-3 [2]),Activity (PC-3 [3]),viability at 5 µM (PC-3 [4]),viability at 30 µM (PC-3 [6]),Activity (PC-3 [7]),Activity (PC-3 [8]),Activity (PC-3 [9]),Activity (PC-3 [10]),Activity (PC-3 [11]),Activity (PC-3 [12]),Activity (PC-3 [13]),Activity (PC-3 [14]),viability at 10 µM (PC-3 [15]),Activity (PC-3 [16]),Activity (PC-3 [17]),Activity (PC-3 [18]),further results
32.1 µM,14.7 µM,COc1cc(-c2oc3ccccc3c(=O)c2O)cc(OC)c1OC,6%,> 50 µM,2%,Dose-dependent effect,81%,43%,34.6%,31.2%,26.6%,2%,73%,2%,54%,12.3%,66%,39%,33%,31.2%,Activity (PC-3 [19]): 2%; viability at 20 µM (PC-3 [20]): 47%; Activity (PC-3 [21]): 11.7%; Activity (PC-3 [22]): 33.3%; Activity (PC-3 [23]): 11%; IC50 (DU-145): 27.2 µM; viability at 50 µM (PC-3 [24]): 45%; Activity (PC-3 [25]): 2%; Activity (PC-3 [26]): 6%; Activity (PC-3 [27]): 33.3%; Activity (PC-3 [28]): 50%; Activity (PC-3 [29]): 6%; Activity (PC-3 [30]): 3%; Activity (PC-3 [31]): 33.8%; Activity (PC-3 [32]): 61%; viability at 1 µM (PC-3 [33]): 90%; viability at 100 µM (PC-3 [34]): 24%; Activity (PC-3 [35]): 3%; Cmax [36]: 18.4 nM
5.8 µM,5.1 µM,CCCCCN(CCCCC)CCCOc1c(-c2cc(OC)c(OC)c(OC)c2)oc2ccccc2c1=O,1.9%,14.8 µM,2%,Dose-dependent effect,46%,0%,52.6%,26.4%,34.8%,3%,27%,4%,92%,4.5%,3%,93%,28.6%,51.3%,Activity (PC-3 [19]): 35%; viability at 20 µM (PC-3 [20]): 0%; Activity (PC-3 [21]): 6.5%; Activity (PC-3 [22]): 25.4%; Activity (PC-3 [23]): 51%; IC50 (DU-145): 12.3 µM; viability at 50 µM (PC-3 [24]): 0%; Activity (PC-3 [25]): 8%; Activity (PC-3 [26]): 3.7%; Activity (PC-3 [27]): 40.8%; Activity (PC-3 [28]): 94%; Activity (PC-3 [29]): 10%; Activity (PC-3 [30]): 72%; Activity (PC-3 [31]): 59.8%; Activity (PC-3 [32]): 65%; viability at 1 µM (PC-3 [33]): 87%; viability at 100 µM (PC-3 [34]): 0%; Activity (PC-3 [35]): 6%
